Assay [1] addresses T1, Ectonucleotide pyrophosphatase/phosphodiesterase family member 7 (Homo sapiens) (UniProt Q6UWV6).
T1 sequence (whole entry): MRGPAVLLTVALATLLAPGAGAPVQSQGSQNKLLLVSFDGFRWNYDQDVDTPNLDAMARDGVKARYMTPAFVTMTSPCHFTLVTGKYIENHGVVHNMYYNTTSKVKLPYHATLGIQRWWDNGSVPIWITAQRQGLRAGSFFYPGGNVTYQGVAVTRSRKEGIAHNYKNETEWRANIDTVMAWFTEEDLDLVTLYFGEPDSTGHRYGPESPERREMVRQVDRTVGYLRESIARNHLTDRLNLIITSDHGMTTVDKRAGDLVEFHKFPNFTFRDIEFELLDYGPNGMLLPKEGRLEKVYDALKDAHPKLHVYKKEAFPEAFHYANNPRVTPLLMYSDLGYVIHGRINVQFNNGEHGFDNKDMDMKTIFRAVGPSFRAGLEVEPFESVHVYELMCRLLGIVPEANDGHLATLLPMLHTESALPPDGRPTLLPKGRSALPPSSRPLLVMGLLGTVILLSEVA
As to the kind of experiment: Inhibition of ENPP7 (unknown origin) using pNPPC as substrate measured every 2 mins for 1 hr by […]. Summed up:
(§1)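 10 nM ENPP6 or ENPP7, 10 μM pNPPC, compound 0–10 μM, triplicate; ENPP6 buffer 100 mM Tris, 500 mM NaCl, 0.05% Triton pH 9.0; ENPP7 buffer 50 mM Tris, 150 mM NaCl, 10 mM taurocholate pH 8.5; 405 nm absorbance every 2 min for 1 h.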

Assay [2] concerns the target T2, Glycerophosphocholine cholinephosphodiesterase ENPP6 (Homo sapiens) (UniProt Q6UWR7).
T2 sequence (whole entry): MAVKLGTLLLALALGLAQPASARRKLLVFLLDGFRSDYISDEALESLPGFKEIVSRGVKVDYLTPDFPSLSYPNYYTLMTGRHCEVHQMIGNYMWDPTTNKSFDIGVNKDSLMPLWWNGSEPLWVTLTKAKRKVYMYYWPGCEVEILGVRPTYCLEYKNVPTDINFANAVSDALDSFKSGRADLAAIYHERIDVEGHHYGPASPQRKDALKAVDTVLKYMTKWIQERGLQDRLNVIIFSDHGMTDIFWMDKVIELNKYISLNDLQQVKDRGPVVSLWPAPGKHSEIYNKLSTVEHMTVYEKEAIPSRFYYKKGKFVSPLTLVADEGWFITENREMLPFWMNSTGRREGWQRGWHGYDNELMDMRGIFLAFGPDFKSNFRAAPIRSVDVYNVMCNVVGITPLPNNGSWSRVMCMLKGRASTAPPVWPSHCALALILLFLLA
Nature of the assay: Inhibition of ENPP6 (unknown origin) using pNPPC as substrate measured every 2 mins for 1 hr by […]. The procedure, abridged:
as §1

For assay [3], the target named is T3, Autotaxin (Homo sapiens, UniProt Q13822). Nature of the assay: Inhibition of recombinant human C-terminal FLAg-tagged ATX nucleotide pyrophosphate phosphatase activity expressed in baculovirus infected sf9 cells using pNP-TMP as substrate measured every 2 mins for 1 hr by fluorescence assay.
In assay [4] the target is T3, Autotaxin. As to the kind of experiment: Inhibition of recombinant human C-terminal FLAg-tagged ATX lysophospholipase D activity expressed in baculovirus infected sf9 cells using FRET based FS-3 substrate measured every 2 mins for 1 hr by fluorescence assay.
For assay [5], the target named is Lysophosphatidic acid receptor 5 (Homo sapiens) (UniProt Q9H1C0). As to the kind of experiment: Antagonist activity at FLAG-tagged LPA5 receptor (unknown origin) expressed in rat B103 cells assessed as inhibition of LPA-induced intracellular calcium level up to 100 uM measured every 3.42 secs for 70 secs by Fura-2-AM dye based fluorescence assay. In kind it is functional, cell-based. On the technique in general: A change in cytosolic calcium serves as a functional read-out for many receptors and channels.
Sequence of Lysophosphatidic acid receptor 5 (Homo sapiens) (Q9H1C0 whole entry): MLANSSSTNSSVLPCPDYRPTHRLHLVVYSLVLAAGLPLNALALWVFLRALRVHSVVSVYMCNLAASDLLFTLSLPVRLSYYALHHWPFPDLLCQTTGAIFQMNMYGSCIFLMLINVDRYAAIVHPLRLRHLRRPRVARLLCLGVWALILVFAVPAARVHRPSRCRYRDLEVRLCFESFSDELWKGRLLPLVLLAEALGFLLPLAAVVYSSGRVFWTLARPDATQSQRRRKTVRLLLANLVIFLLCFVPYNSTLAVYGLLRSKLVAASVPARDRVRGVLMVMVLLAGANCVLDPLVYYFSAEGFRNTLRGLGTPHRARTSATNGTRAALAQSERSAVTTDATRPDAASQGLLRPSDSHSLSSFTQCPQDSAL

For assay [6], the target named is Lysophosphatidic acid receptor 4 (Homo sapiens) (UniProt Q99677). Nature of the assay: Antagonist activity at LPA4 receptor (unknown origin) expressed in CHO cells assessed as inhibition of LPA-induced intracellular calcium level up to 100 uM measured every 3.42 secs for 70 secs by Fura-2-AM dye based fluorescence assay. The class given is functional, cell-based.
Sequence of Lysophosphatidic acid receptor 4 (Homo sapiens) (Q99677 whole entry): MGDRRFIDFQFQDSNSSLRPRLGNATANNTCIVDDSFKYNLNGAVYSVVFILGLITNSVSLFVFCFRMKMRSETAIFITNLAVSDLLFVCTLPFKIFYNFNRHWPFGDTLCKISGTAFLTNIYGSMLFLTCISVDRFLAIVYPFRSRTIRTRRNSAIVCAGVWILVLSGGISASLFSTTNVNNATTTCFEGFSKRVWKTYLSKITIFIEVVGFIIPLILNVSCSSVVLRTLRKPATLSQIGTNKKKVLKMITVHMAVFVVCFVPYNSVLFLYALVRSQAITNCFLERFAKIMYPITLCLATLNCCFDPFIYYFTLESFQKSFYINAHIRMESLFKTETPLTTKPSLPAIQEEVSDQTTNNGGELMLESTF

Assay [7] deals with Lysophosphatidic acid receptor 2 (Homo sapiens) (UniProt Q9HBW0). Nature of the assay: Antagonist activity at LPA2 receptor (unknown origin) expressed in MEF cells assessed as inhibition of LPA-induced intracellular calcium level up to 100 uM measured every 3.42 secs for 70 secs by Fura-2-AM dye based fluorescence assay. The class given is functional, cell-based.
Sequence of Lysophosphatidic acid receptor 2 (Homo sapiens) (Q9HBW0 whole entry): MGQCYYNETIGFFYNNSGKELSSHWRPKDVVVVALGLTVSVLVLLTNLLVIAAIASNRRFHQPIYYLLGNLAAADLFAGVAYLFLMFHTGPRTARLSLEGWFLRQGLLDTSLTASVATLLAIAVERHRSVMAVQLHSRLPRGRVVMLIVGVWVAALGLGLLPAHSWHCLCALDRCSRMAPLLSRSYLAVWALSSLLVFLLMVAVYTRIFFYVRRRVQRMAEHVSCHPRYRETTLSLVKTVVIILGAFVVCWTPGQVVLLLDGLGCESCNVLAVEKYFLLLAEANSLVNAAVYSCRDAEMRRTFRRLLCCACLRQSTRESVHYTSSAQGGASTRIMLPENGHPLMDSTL
For assay [8], the target named is T4, Lysophosphatidic acid receptor 3 (Homo sapiens) (UniProt Q9UBY5).
T4 sequence (whole entry): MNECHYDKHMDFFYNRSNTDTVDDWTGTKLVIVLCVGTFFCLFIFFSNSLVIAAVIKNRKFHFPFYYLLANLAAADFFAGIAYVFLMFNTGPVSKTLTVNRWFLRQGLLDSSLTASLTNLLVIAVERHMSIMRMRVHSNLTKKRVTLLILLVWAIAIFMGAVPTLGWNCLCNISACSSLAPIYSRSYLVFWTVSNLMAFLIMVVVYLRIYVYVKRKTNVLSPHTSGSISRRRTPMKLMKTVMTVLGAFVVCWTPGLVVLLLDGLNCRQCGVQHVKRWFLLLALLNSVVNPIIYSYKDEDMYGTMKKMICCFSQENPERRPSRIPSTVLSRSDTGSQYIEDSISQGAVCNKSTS
As to the kind of experiment: Antagonist activity at LPA3 receptor (unknown origin) expressed in rat RH7777 cells assessed as inhibition of LPA-induced intracellular calcium level up to 100 uM measured every 3.42 secs for 70 secs by Fura-2-AM dye based fluorescence assay. The class given is functional, cell-based.

In assay [9] the target is Lysophosphatidic acid receptor 1 (Homo sapiens, UniProt Q92633). Nature of the assay: Antagonist activity at LPA1 receptor (unknown origin) expressed in rat RH7777 cells assessed as inhibition of LPA-induced intracellular calcium level measured every 3.42 secs for 70 secs by Fura-2-AM dye based fluorescence assay. The class given is functional, cell-based.
Sequence of Lysophosphatidic acid receptor 1 (Q92633 whole entry): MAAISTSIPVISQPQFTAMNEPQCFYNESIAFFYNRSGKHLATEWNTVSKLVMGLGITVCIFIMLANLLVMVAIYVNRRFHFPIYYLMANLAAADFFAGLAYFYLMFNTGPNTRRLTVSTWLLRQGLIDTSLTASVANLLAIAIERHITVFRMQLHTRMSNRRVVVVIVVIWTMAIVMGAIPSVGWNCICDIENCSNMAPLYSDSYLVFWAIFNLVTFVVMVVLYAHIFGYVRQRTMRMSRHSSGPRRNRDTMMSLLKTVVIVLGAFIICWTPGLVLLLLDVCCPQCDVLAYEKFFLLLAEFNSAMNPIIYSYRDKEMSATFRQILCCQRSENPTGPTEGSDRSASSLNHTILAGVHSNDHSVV

Activity calls are given as the source filed them. The rule behind the calls is not given here.

Consider `CN1CCN(S(=O)(=O)c2cc(C(=O)Nc3cc(F)c(F)c(F)c3)c(Cl)cc2Cl)CC1`, for which the inhibition entry (in assay [1]; in [2]; at Autotaxin [3]) was “inactive” in each case.
Turning to `O=S(=O)(c1cc(C(=S)Nc2cc(Cl)c(F)c(Cl)c2)c(Cl)cc1Cl)N1CCOCC1`, the 50% inhibitory concentration (IC50) on Autotaxin [4] turned out to be 98 nM. In addition, the inhibition entry (in assay [1]; in assay [2]; at Autotaxin [3]) was “inactive” each time.
As for `O=C(Nc1cc(Cl)c(Cl)c(Cl)c1)c1cc(S(=O)(=O)N2CCOCC2)c(Cl)cc1Cl`, on Autotaxin [4], the IC50 is more than 1000 nM. Moreover, the inhibition result (in assay [1]; in [2]; on Autotaxin [3]) was “inactive” each time.
For `COc1cc(Cl)c(C(=O)Nc2cc(F)c(C(=O)O)c(F)c2)cc1S(=O)(=O)N1CCOCC1`, the IC50 on Autotaxin [4] is more than 1000 nM. Moreover, the inhibition result (in assay [1]; in assay [2]; on Autotaxin [3]) was “inactive” in each case.
With `CN(C(=O)c1cc(S(=O)(=O)N2CCOCC2)c(Cl)cc1Cl)c1cccc(F)c1`, on Autotaxin [4], the half-inhibitory concentration (IC50) is more than 1000 nM. In addition, the inhibition result (in assay [1]; in [2]; at Autotaxin [3]) was “inactive” in each case.
As to `CS(=O)(=O)N(C(=O)c1cc(NN2CCOCC2)c(Cl)cc1Cl)c1cc(F)c(F)c(F)c1`, the IC50 on Autotaxin [4] is more than 1000 nM. Also, the inhibition result (in assay [1]; in [2]; on Autotaxin [3]) was “inactive” throughout.
With `O=S(=O)(c1cc(N(S(=O)(=O)c2cccc(F)c2)S(=O)(=O)c2cccc(F)c2)c(Cl)cc1Cl)N1CCOCC1`, on Autotaxin [4], the IC50 is more than 1000 nM. Moreover, the inhibition entry (in assay [1]; in assay [2]; on Autotaxin [3]) was “inactive” each time.
Consider `O=C(Nc1cc(F)c(F)c(F)c1Br)c1cc(S(=O)(=O)N2CCOCC2)c(Cl)cc1Cl`, for which the IC50 at Autotaxin [4] is 18 nM; in assay [9], “Not Active”. In addition, the inhibition result (in assay [1]; in assay [5]; in assay [2]; in assay [6]; at Autotaxin [3]; in assay [7]) was “inactive” in each case. Also, the inhibition result in [8] is “inactive”.
With `CN1CCN(S(=O)(=O)c2cc(C(=O)Nc3cc(Cl)c(F)c(Cl)c3)c(Cl)cc2Cl)CC1`, the inhibition result (in assay [1]; in assay [2]; on Autotaxin [3]) was “inactive” in each case.
In the case of `O=S(=O)(c1cc(-c2nc3cccc(F)c3o2)c(Cl)cc1Cl)N1CCOCC1`, the IC50 at Autotaxin [4] is more than 1000 nM. Moreover, the inhibition result (in [1]; in assay [2]; on Autotaxin [3]) was “inactive” throughout.
With `COc1cc(NC(=O)c2cc(S(=O)(=O)N3CCOCC3)c(Cl)cc2Cl)cc(OC)c1OC`, at Autotaxin [4], the 50% inhibitory concentration (IC50) was more than 1000 nM. The inhibition entry (in assay [1]; in [2]; at Autotaxin [3]) was “inactive” throughout.
For the molecule `O=S(=O)(c1cc(-c2nc3cc(F)c(F)cc3[nH]2)c(Cl)cc1Cl)N1CCOCC1`, the half-maximal inhibitory concentration (IC50) at Autotaxin [4] is more than 1000 nM. Also, the inhibition entry (in assay [1]; in [2]; at Autotaxin [3]) was “inactive” throughout.
On to `O=C(Nc1cc(F)c(F)c(F)c1)c1cc(NN2CCOCC2)c(Cl)cc1Cl`, for which the IC50 on Autotaxin [4] is more than 1000 nM. The inhibition result (in assay [1]; in [2]; on Autotaxin [3]) was “inactive” each time.
`COC(=O)c1c(F)cc(NC(=O)c2cc(S(=O)(=O)N3CCOCC3)c(Cl)cc2Cl)cc1F`: the inhibition entry (in [1]; in [2]; on Autotaxin [3]) was “inactive” in each case.
With `CN1CCN(S(=O)(=O)c2cc(C(=S)Nc3cc(Cl)c(F)c(Cl)c3)c(Cl)cc2Cl)CC1`, the inhibition result (in assay [1]; in [2]; on Autotaxin [3]) was “inactive” in each case.
Take `O=S(=O)(Nc1cc(F)c(F)c(F)c1)c1cc(S(=O)(=O)N2CCOCC2)c(Cl)cc1Cl`: the IC50 on Autotaxin [4] is more than 1000 nM. Also, the inhibition entry (in assay [1]; in assay [2]; on Autotaxin [3]) was “inactive” throughout.
For `O=S(=O)(c1cc(CNc2ccc(F)c(F)c2)c(Cl)cc1Cl)N1CCOCC1`, on Autotaxin [4], the half-inhibitory concentration (IC50) is more than 1000 nM. The inhibition entry (in assay [1]; in assay [2]; on Autotaxin [3]) was “inactive” throughout.
Turning to `O=S(=O)(Nc1cccc(F)c1)c1cc(S(=O)(=O)N2CCOCC2)c(Cl)cc1Cl`, at Autotaxin [4], the IC50 is more than 1000 nM. In addition, the inhibition result (in assay [1]; in assay [2]; on Autotaxin [3]) was “inactive” each time.
Regarding `N#Cc1c(F)cc(NC(=O)c2cc(S(=O)(=O)N3CCOCC3)c(Cl)cc2Cl)cc1F`, the inhibition result (in [1]; in assay [2]; at Autotaxin [3]) was “inactive” throughout.
Consider `O=S(=O)(c1cc(C(=S)Nc2cccc(F)c2)c(Cl)cc1Cl)N1CCOCC1`, for which the inhibition entry (in assay [1]; in assay [2]; on Autotaxin [3]) was “inactive” each time.
`O=S(=O)(Nc1cc(S(=O)(=O)N2CCOCC2)c(Cl)cc1Cl)c1cccc(F)c1`: the IC50 at Autotaxin [4] was more than 1000 nM. Also, the inhibition result (in [1]; in [2]; on Autotaxin [3]) was “inactive” in each case.
As for `O=C(Nc1c(F)c(F)c(F)c(F)c1F)c1cc(S(=O)(=O)N2CCOCC2)c(Cl)cc1Cl`, the inhibition entry (in assay [1]; in assay [2]; at Autotaxin [3]) was “inactive” each time.
For the molecule `O=S(=O)(c1cc(C(=S)Nc2ccc(F)c(F)c2)c(Cl)cc1Cl)N1CCOCC1`, the IC50 on Autotaxin [4] was 70 nM. The inhibition result (in assay [1]; in assay [2]; at Autotaxin [3]) was “inactive” throughout.
In the case of `O=S(=O)(c1cc(CNc2cc(F)c(F)c(F)c2)c(Cl)cc1Cl)N1CCOCC1`, the inhibition result (in assay [1]; in [2]; on Autotaxin [3]) was “inactive” in each case.

One may read the IC50 as the point on the concentration scale where inhibition reaches its midpoint.

(Values after ChEMBL document CHEMBL3997796 (J Med Chem, 2017).)
